Source: ChEMBL document CHEMBL2069283, “C-N bond formation under Cu-catalysis: synthesis and in vitro evaluation of N-aryl substituted thieno[2,3-d]pyrimidin-4(3H)-ones against chorismate mutase” (Bioorg Med Chem, 2012)

Target: T1, Intracellular chorismate mutase (Mycobacterium tuberculosis, UniProt P9WIC1)
T1 sequence (P9WIC1 whole entry): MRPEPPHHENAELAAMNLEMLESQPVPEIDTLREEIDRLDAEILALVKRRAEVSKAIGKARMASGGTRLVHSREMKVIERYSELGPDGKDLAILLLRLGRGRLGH
Experiment: Inhibition of Mycobacterium tuberculosis chorismate mutase using chorismate substrate in dose response study by spectrophotometry

Row | Structure (SMILES) | IC50 [µM]
1 | COc1cccc(-n2cnc3sc4c(c3c2=O)CCCC4)c1 | 19.8
2 | COc1cc(CCNc2c([N+](=O)[O-])cc(C(=O)O)cc2S(N)(=O)=O)cc(OC)c1 | < 10
3 | CC(C)(C)OC(=O)N1CCc2c(sc3ncn(-c4cccc(C=O)c4)c(=O)c23)C1 | 23.9

Target: T2, Intracellular chorismate mutase (Mycobacterium tuberculosis) (UniProt P9WIC1)
T2 sequence (whole entry): T1 sequence (P9WIC1 whole entry)
Experiment: Inhibition of Mycobacterium tuberculosis chorismate mutase at 50 uM using chorismate substrate by spectrophotometry
Summary of the method: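 His-tagged MtCM expressed in E. coli BL21(DE3) and purified by Ni-NTA. Started with 180 pmol enzyme, 5 min at 37 °C, stopped with 1 N HCl. Prephenate formation read at A274 against no-enzyme blanks. % inhibition = 100 − residual activity.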

Row | Structure (SMILES) | inhibition [%]
4 | O=C(c1ccccc1I)N1CCc2c(sc3ncn(-c4ccccc4)c(=O)c23)C1 | 12.6
5 | O=c1c2c3c(sc2ncn1-c1ccc2ccccc2c1)CCCC3 | 33
6 | O=c1c2c3c(sc2ncn1-c1ccccc1)CCCCC3 | 13
7 | COc1cccc(-n2cnc3sc4c(c3c2=O)CCCC4)c1 | 47
8 | O=c1c2c3c(sc2ncn1-c1ccccc1)CCCC3 | 35.6
9 | O=c1c2c3c(sc2ncn1-c1ccccc1)CNCC3 | 36.2
10 | CC(C)(C)OC(=O)N1CCc2c(sc3ncn(-c4ccccc4)c(=O)c23)C1 | 37.2
11 | O=c1c2c3c(sc2ncn1-c1ccc(F)cc1)CCCC3 | 12.8
12 | CC(C)(C)OC(=O)N1CCc2c(sc3ncn(-c4cccc(C=O)c4)c(=O)c23)C1 | 49.9
13 | O=c1c2c3c(sc2ncn1-c1cccc(Cl)c1)CCCC3 | 42.5
14 | Cc1csc2ncn(-c3ccc(F)cc3)c(=O)c12 | 17.7
15 | O=c1c2c3c(sc2ncn1-c1ccc(F)cc1)CCCCC3 | 14.6
16 | O=Cc1cccc(-n2cnc3sc4c(c3c2=O)CCCC4)c1 | 45.3
